Measured values of several laboratories.
Lines come from different studies, so protocols differ.
Observed: microbial growth

| Structure (SMILES) | organism | method | strain | time | MIC |
| --- | --- | --- | --- | --- | --- |
| O=C(O)Cc1ccccc1Oc1ccc(-c2noc(-c3ccc(O)cc3)n2)cc1 | Clostridioides difficile | broth dilution | – | 48 h | > 50 mg/L |
| C[C@@H]1[C@H](O)[C@@H](C)/C=C/C=C/C=C/C=C/C=C/C=C/C=C/[C@H](O[C@@H]2O[C@H](C)[C@@H](O)[C@H](N)[C@@H]2O)C[C@@H]2O[C@](O)(C[C@@H](O)C[C@@H](O)[C@H](O)CC[C@@H](O)C[C@@H](O)CC(=O)O[C@H]1C)C[C@H](O)[C@H]2C(=O)O | Saccharomyces cerevisiae | – | – | – | 0.5 mg/L |
| O=[N+]([O-])c1cc(-c2nc(-c3ccc(Oc4ccc(C(F)(F)F)cc4)cc3)no2)cnc1O | Clostridioides difficile | broth dilution | ATCC43255 | 48 h | 2 to 4 mg/L |
| O=[N+]([O-])c1ccc(-c2nc(-c3ccc(Oc4ccccc4)cc3)no2)cc1 | Clostridioides difficile | broth dilution | – | 48 h | 8 mg/L |
| Cc1ccc(C)n1-c1ccc(-c2nnc(-c3cccc([N+](=O)[O-])c3)[nH]2)cc1 | Saccharomyces cerevisiae | broth dilution | ATCC9763 | – | 31.2 mg/L |
| Cl.NCc1ccc(Oc2ccc(-c3noc(-c4ccc(O)cc4)n3)cc2)cc1 | Clostridioides difficile | broth dilution | – | 48 h | 6 mg/L |
| CC[C@@H]([C@H](C)O)n1ncn(-c2ccc(N3CCN(c4ccc(OC[C@@H]5CO[C@@](Cn6cncn6)(c6ccc(F)cc6F)C5)cc4)CC3)cc2)c1=O | Saccharomyces cerevisiae | – | BY4743 | 72 h | < 0.3 µM |
| Cc1ccc(C)n1-c1ccc(-c2nnc(-c3ccc(O)cc3)[nH]2)cc1 | Saccharomyces cerevisiae | broth dilution | ATCC9763 | – | 31.2 mg/L |
| Clc1ccccc1C(c1ccccc1)(c1ccccc1)n1ccnc1 | Saccharomyces cerevisiae | – | – | – | 20 to 25 µM |
| Cc1ccc(C)n1-c1ccc(C(=O)NNC=O)cc1 | Saccharomyces cerevisiae | broth dilution | ATCC9763 | – | 250 mg/L |
| Oc1ccc(-c2nc(-c3ccc(Oc4ccccc4CBr)cc3)no2)cc1 | Clostridioides difficile | broth dilution | ATCC43255 | 48 h | 8 to 128 mg/L |
| Cc1ccc(C)n1-c1ccc(-c2nnc(-c3ccccc3Cl)[nH]2)cc1 | Saccharomyces cerevisiae | broth dilution | ATCC9763 | – | 8 mg/L |
| Oc1ccc(-c2nc(-c3ccc(Oc4ccc(C(F)(F)F)cc4)cc3)no2)cc1F | Clostridioides difficile | broth dilution | ATCC43255 | 48 h | 2 to 4 mg/L |
| O=C(O)COc1cccc(Oc2ccc(-c3noc(-c4ccc(O)cc4)n3)cc2)c1 | Clostridioides difficile | broth dilution | – | 48 h | 50 mg/L |
| Cc1ccc(C)n1-c1ccc(-c2nnc(-c3c(Cl)cccc3Cl)[nH]2)cc1 | Saccharomyces cerevisiae | broth dilution | ATCC9763 | – | 2 mg/L |
| Cl.Oc1ccc(-c2nc(-c3ccc(Oc4ccc5c(c4)CNCC5)cc3)no2)cc1 | Clostridioides difficile | broth dilution | – | 48 h | 4 mg/L |
| CC/C(=C(\c1ccccc1)c1ccc(OCCN(C)C)cc1)c1ccccc1 | Saccharomyces cerevisiae | – | – | – | 20 to 25 µM |
